ChEMBL document CHEMBL1144051, “Structural considerations of NK109, an antitumor benzo[c]phenanthridine alkaloid” (J Nat Prod, 1999)
Values after ≈ are worked out from the molar mass of the structure shown.

Legend:
[1] = system: HeLa; assay: Growth inhibition of human HeLa S3 cells after 72 hrs; type: functional, cell-based
Summary of the method: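 HeLa S3 in Eagle's MEM with 10% calf serum and 60 µg/mL kanamycin, 37 °C, 5% CO2; seeded, grown 24 h, then exposed 72 h to compound diluted in 5% glucose at 0.01–10 µg/mL. Nuclei stained with methylene blue, cell number read at 660 nm; IC50 from growth rate relative to control.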

[2] = system: P388; assay: Antitumor activity against mouse P388 cells xenografted CDF1 mouse at 50 mg/kg, iv administered on day 1 after 30 days relative to control; type: functional
Summary of the method: (§1)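 Female CDF1 mice, 6 weeks old, five per group, inoculated iv with P-388 leukemia cells (1 × 10^5 cells/body) on day 0; cells maintained by ip passage in DBA/2 mice. Single tail-vein injection on day 1 (0.1 mL per 10 g), vehicle 5% glucose or EtOH–Cremophore (1:1) diluted in 5% glucose. Followed 30 days; T/C (%) from median survival time, treated versus control.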

[3] = Dissociation constant, pKa of the compound; type: physicochemical
[4] = system: Mus musculus; assay: Toxicity in mouse P388 cells xenografted CDF1 mouse assessed as decrease in body weight at 150 mg/kg, iv administered on day 1 after 30 days; type: organism-based; parameters: dose 150 mg/kg, route intravenous; conditions: in vivo, 720 h
Summary of the method: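 Female CDF1 mice, 6 weeks old, five per group, given P-388 cells iv (1 × 10^5 cells/body) on day 0, then a single tail-vein dose on day 1 in 5% glucose or EtOH–Cremophore (1:1) diluted in 5% glucose. Body weight tracked against untreated controls, reported as mean with s.e.mean.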

[5] = system: Mus musculus; assay: Toxicity against mouse P388 cells xenografted CDF1 mouse assessed as survival time at 75 mg/kg, iv; type: organism-based; parameters: dose 75 mg/kg, route intravenous; conditions: in vivo; summary of the method: as §1
[6] = system: Mus musculus; assay: Toxicity against mouse P388 cells xenografted CDF1 mouse assessed as survival time at 150 mg/kg, iv; type: organism-based; parameters: dose 150 mg/kg, route intravenous; conditions: in vivo; summary of the method: as §1
[7] = system: Mus musculus; assay: Toxicity against mouse P388 cells xenografted CDF1 mouse assessed as survival time at 50 mg/kg, iv; type: organism-based; parameters: dose 50 mg/kg, route intravenous; conditions: in vivo; summary of the method: as §1
[8] = system: P388; assay: Antitumor activity against mouse P388 cells xenografted CDF1 mouse at 150 mg/kg, iv administered on day 1 after 30 days relative to control; type: functional; summary of the method: as §1
[9] = system: P388; assay: Antitumor activity against mouse P388 cells xenografted CDF1 mouse at 75 mg/kg, iv administered on day 1 after 30 days relative to control; type: functional; summary of the method: as §1
[10] = system: Mus musculus; assay: Toxicity against mouse P388 cells xenografted CDF1 mouse assessed as survival time at 6.25 mg/kg, iv; type: organism-based; parameters: dose 6.25 mg/kg, route intravenous; conditions: in vivo; summary of the method: as §1
[11] = system: Mus musculus; assay: Toxicity against mouse P388 cells xenografted CDF1 mouse assessed as survival time at 25 mg/kg, iv; type: organism-based; parameters: dose 25 mg/kg, route intravenous; conditions: in vivo; summary of the method: as §1
[12] = system: P388; assay: Antitumor activity against mouse P388 cells xenografted CDF1 mouse at 25 mg/kg, iv administered on day 1 after 30 days relative to control; type: functional; summary of the method: as §1
[13] = system: P388; assay: Antitumor activity against mouse P388 cells xenografted CDF1 mouse at 12.5 mg/kg, iv administered on day 1 after 30 days relative to control; type: functional; summary of the method: as §1
[14] = system: P388; assay: Antitumor activity against mouse P388 cells xenografted CDF1 mouse at 6.25 mg/kg, iv administered on day 1 after 30 days relative to control; type: functional; summary of the method: as §1
[15] = system: Mus musculus; assay: Toxicity against mouse P388 cells xenografted CDF1 mouse assessed as survival time at 12.5 mg/kg, iv; type: organism-based; parameters: dose 12.5 mg/kg, route intravenous; conditions: in vivo; summary of the method: as §1

Row | SMILES | IC50 [1] | T/C [2] | pKa [3] | Activity [4] | MSD [5] | MSD [6] | MSD [7] | T/C [8] | T/C [9] | MSD [10] | MSD [11] | T/C [12] | T/C [13] | T/C [14] | MSD [15]
1 | COc1ccc2c(c1O)CN(C)c1c-2ccc2cc3c(cc12)OCO3 | 16.2 µg/mL (≈ 48.3 µM) |  |  |  |  |  |  |  |  |  |  |  |  |  | 
2 | COc1ccc2c(c[n+](C)c3c4cc5c(cc4ccc23)OCO5)c1O.O.O.O=S(=O)([O-])O | 0.08 µg/mL | 147% | 5.3 | Toxic | 14.3 days | 23.5 days | 13.2 days | 261% | 159% |  |  |  |  |  | 
3 | COc1ccc2c(c[n+](C)c3c4cc5c(cc4ccc23)OCO5)c1OC.[Cl-] [CHELERYTHRINE CHLORIDE] | 1.24 µg/mL |  |  |  |  |  |  |  |  | 10 days | 1.1 days | 12% | 111% | 111% | 10 days
4 | COc1c(O)ccc2c1c[n+](C)c1c3cc4c(cc3ccc21)OCO4.[Cl-] [FAGARIDINE HYDROCHLORIDE] | 3.99 µg/mL |  |  |  |  |  |  |  |  |  |  |  |  |  | 
5 | COc1cc2c(ccc3c4cc(OC)c(OC)cc4c[n+](C)c23)cc1O.[Cl-] [FAGARONINE] | 0.39 µg/mL | 102% |  |  | 1.3 days |  | 9.5 days |  | 14% |  | 9.5 days | 102% |  |  | 
6 | COc1cc2c[n+](C)c3c4cc5c(cc4ccc3c2cc1OC)OCO5.[Cl-] [NITIDINE CHLORIDE] | 0.05 µg/mL | 102% |  |  | 4.3 days |  | 9.5 days |  | 46% |  | 10 days | 108% |  |  | 
7 | C[n+]1cc2c3c(ccc2c2ccc4cc5c(cc4c21)OCO5)OCO3.[Cl-] [SANGUINARIUM CHLORIDE] | 0.16 µg/mL | 12% |  |  |  |  | 1.1 days |  |  |  | 2.3 days | 25% | 102% |  | 9.5 days
